Laboratory results as given in ChEMBL document CHEMBL4346672, “Antimicrobial and KPC/AmpC inhibitory activity of functionalized benzosiloxaboroles” (Eur J Med Chem, 2019).
≈ marks a conversion by molar mass, not a printed value. Calls of active or inactive are those of the source. No cut-off for these calls is given here.

What was measured:
Pseudomonas aeruginosa = test: Antibacterial activity against Pseudomonas aeruginosa ATCC 27853 assessed as diameter of zone inhibition measured after 18 hrs by CLSI disc diffusion method; format: functional, organism-based
In short: (§1)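 Disc diffusion on Mueller-Hinton II agar. Compounds dissolved in DMSO. Strains stored at -80 °C and subcultured twice on tryptic soy agar before testing. Inhibition zones read after 35 °C, 18 h.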

Enterobacter cloacae [1] = test: Antibacterial activity against Enterobacter cloacae DSM 6234 assessed as diameter of zone inhibition measured after 18 hrs by CLSI disc diffusion method; format: functional; in short: as §1
Enterococcus faecalis [2] = test: Antibacterial activity against Enterococcus faecalis ATCC 29212 measured after 18 hrs by CLSI broth dilution method; format: functional; settings: ATCC 29212, 18 h
In short: (§2)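 Broth MIC in Mueller-Hinton II broth following CLSI, compounds dissolved in DMSO. Strains subcultured twice on tryptic soy agar before testing. Growth read after 35 °C, 18 h.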

Pichia kudriavzevii [3] = test: Antifungal activity against Candida krusei ATCC 6258 assessed as decrease in fungal cell growth at 0.78 to 12.5 mg/L incubated for 24 hrs by CLSI broth dilution method; format: functional; settings: ATCC 6258, 24 h
In short: (§3)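 Yeast broth dilution in RPMI 1640 with 2% glucose, compounds in DMSO. Yeasts pre-grown on Sabouraud dextrose agar. Growth read after 35 °C, 24 h.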

Proteus mirabilis [4] = test: Antibacterial activity against Proteus mirabilis ATCC 12453 assessed as diameter of zone inhibition measured after 18 hrs by CLSI disc diffusion method; format: functional; in short: as §1
Candida parapsilosis [5] = test: Antifungal activity against Candida parapsilosis ATCC 22019 assessed as decrease in fungal cell growth at 0.78 to 12.5 mg/L incubated for 24 hrs by CLSI broth dilution method; format: functional; settings: Lodderomyces parapsilosis, ATCC 22019, 24 h; in short: as §3
[6] = tested on: Bordetella bronchiseptica; test: Antibacterial activity against Bordetella bronchiseptica ATCC 4617 assessed as diameter of zone inhibition measured after 18 hrs by CLSI disc diffusion method; format: functional; in short: as §1
Enterococcus faecalis [7] = test: Antibacterial activity against Enterococcus faecalis ATCC 29212 assessed as diameter of zone inhibition measured after 18 hrs by CLSI disc diffusion method; format: functional; in short: as §1
Pichia kudriavzevii [8] = test: Antifungal activity against Candida krusei ATCC 6258 assessed as diameter of zone inhibition incubated for 24 hrs by CLSI disc diffusion method; format: functional
In short: (§4)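 Yeast disc diffusion on Mueller-Hinton agar supplemented with 2% glucose and 0.5 mg/L methylene blue. Compounds in DMSO. Yeasts subcultured on Sabouraud dextrose agar before testing. Zones read after 35 °C, 24 h.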

Escherichia coli = test: Antibacterial activity against Escherichia coli ATCC 25922 measured after 18 hrs by CLSI broth dilution method; format: functional; settings: ATCC 25922, 18 h; in short: as §2
Proteus mirabilis [9] = test: Antibacterial activity against Proteus mirabilis ATCC 12453 measured after 18 hrs by CLSI broth dilution method; format: functional; settings: ATCC 12453, 18 h; in short: as §2
Candida albicans [10] = test: Antifungal activity against Candida albicans ATCC 90028 assessed as decrease in fungal cell growth at 0.78 to 12.5 mg/L incubated for 24 hrs by CLSI broth dilution method; format: functional; settings: ATCC 90028, 24 h; in short: as §3
[11] = tested on: Staphylococcus epidermidis; test: Antibacterial activity against Staphylococcus epidermidis ATCC 12228 measured after 18 hrs by CLSI broth dilution method; format: functional; settings: ATCC 12228, 18 h; in short: as §2
Serratia marcescens [12] = test: Antibacterial activity against Serratia marcescens ATCC 13880 assessed as fold reduction of MIC in presence of efflux pump inhibitor PAbetaN incubated for 18 hrs by broth microdilution method; format: functional
In short: (§5)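 MICs determined with and without PAβN at 50 mg/L in Mueller-Hinton broth containing 1 mM MgSO₄. 2-fold serial dilutions per CLSI. Fold change taken from the paired MICs after 35 °C, 18 h.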

Acinetobacter baumannii [13] = test: Antibacterial activity against Acinetobacter baumannii ATCC 19606 assessed as fold reduction of MIC in presence of efflux pump inhibitor PAbetaN incubated for 18 hrs by broth microdilution method; format: functional; in short: as §5
[14] = tested on: Stenotrophomonas maltophilia; test: Antibacterial activity against Stenotrophomonas maltophilia ATCC 13637 assessed as diameter of zone inhibition measured after 18 hrs by CLSI disc diffusion method; format: functional; in short: as §1
Saccharomyces cerevisiae [15] = test: Antifungal activity against Saccharomyces cerevisiae ATCC 9763 diameter of zone inhibition incubated for 24 hrs by CLSI disc diffusion method; format: functional
In short: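 Disc-diffusion run on Mueller-Hinton II agar with 2% glucose and 0.5 mg/L methylene blue, using compounds in DMSO. Yeast was precultured on Sabouraud dextrose agar (24–48 h, 30 °C). Zones read after 24 h at 35 °C.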

[16] = Dissociation constant, pKa1 of compound in 0.1 M NaOH by potentiometric analysis; format: physicochemical
Candida albicans [17] = test: Antifungal activity against Candida albicans ATCC 90028 assessed as diameter of zone inhibition incubated for 24 hrs by CLSI disc diffusion method; format: functional; in short: as §4
Candida tropicalis [18] = test: Antifungal activity against Candida tropicalis IBA 171 assessed as diameter of zone inhibition incubated for 24 hrs by CLSI disc diffusion method; format: functional; in short: as §4
Enterobacter cloacae [19] = test: Antibacterial activity against Enterobacter cloacae DSM 6234 measured after 18 hrs by CLSI broth dilution method; format: functional; settings: DSM 6234, 18 h; in short: as §2
[20] = tested on: Staphylococcus epidermidis; test: Antibacterial activity against Staphylococcus epidermidis ATCC 12228 assessed as diameter of zone inhibition measured after 18 hrs by CLSI disc diffusion method; format: functional; in short: as §1
Candida tropicalis [21] = test: Antifungal activity against Candida tropicalis IBA 171 assessed as decrease in fungal cell growth at 0.78 to 12.5 mg/L incubated for 24 hrs by CLSI broth dilution method; format: functional; settings: IBA 171, 24 h; in short: as §3
Acinetobacter baumannii [22] = test: Antibacterial activity against Acinetobacter baumannii ATCC 19606 measured after 18 hrs by CLSI broth dilution method; format: functional; settings: ATCC 19606, 18 h; in short: as §2
Serratia marcescens [23] = settings: ATCC 13880
Staphylococcus aureus [24] = test: Antibacterial activity against Staphylococcus aureus ATCC 6538P measured after 18 hrs by CLSI broth dilution method; format: functional; in short: as §2
[25] = tested on: Bordetella bronchiseptica; test: Antibacterial activity against Bordetella bronchiseptica ATCC 4617 measured after 18 hrs by CLSI broth dilution method; format: functional; settings: ATCC 4617, 18 h; in short: as §2
Klebsiella pneumoniae [26] = test: Antibacterial activity against Klebsiella pneumoniae ATCC 13883 measured after 18 hrs by CLSI broth dilution method; format: functional; settings: ATCC 13883, 18 h; in short: as §2
Candida parapsilosis [27] = test: Antifungal activity against Candida parapsilosis ATCC 22019 assessed as diameter of zone inhibition incubated for 24 hrs by CLSI disc diffusion method; format: functional; in short: as §4
Burkholderia cepacia = test: Antibacterial activity against Burkholderia cepacia ATCC 25416 assessed as diameter of zone inhibition measured after 18 hrs by CLSI disc diffusion method; format: functional; in short: as §1
Staphylococcus aureus [28] = test: Antibacterial activity against Staphylococcus aureus ATCC 6538P assessed as diameter of zone inhibition measured after 18 hrs by CLSI disc diffusion method; format: functional; in short: as §1
Klebsiella pneumoniae [29] = settings: ATCC 13883
Saccharomyces cerevisiae [30] = test: Antifungal activity against Saccharomyces cerevisiae ATCC 9763 assessed as decrease in fungal cell growth at 0.78 to 12.5 mg/L incubated for 24 hrs by CLSI broth dilution method; format: functional; settings: ATCC 9763, 24 h
In short: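 Yeast strain subcultured on Sabouraud dextrose agar for 24–48 h at 30 °C before testing. Compounds dissolved in DMSO.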

SMILES | diameter of the inhibition zone (DIZ) (Pseudomonas aeruginosa) | diameter of the inhibition zone (DIZ) (Enterobacter cloacae [1]) | MIC (Enterococcus faecalis [2]) [mg/L] | MIC (Pichia kudriavzevii [3]) [mg/L] | diameter of the inhibition zone (DIZ) (Proteus mirabilis [4]) | MIC (Candida parapsilosis [5]) [mg/L] | diameter of the inhibition zone (DIZ) [6] | diameter of the inhibition zone (DIZ) (Enterococcus faecalis [7]) | diameter of the inhibition zone (DIZ) (Pichia kudriavzevii [8]) | MIC (Escherichia coli) [mg/L] | MIC (Proteus mirabilis [9]) [mg/L] | MIC (Candida albicans [10]) [mg/L] | MIC [11] [mg/L] | fold change (FC) (Serratia marcescens [12]) | fold change (FC) (Acinetobacter baumannii [13]) | diameter of the inhibition zone (DIZ) [14] [mm] | diameter of the inhibition zone (DIZ) (Saccharomyces cerevisiae [15]) | pKa [16] | diameter of the inhibition zone (DIZ) (Candida albicans [17]) | diameter of the inhibition zone (DIZ) (Candida tropicalis [18]) | further results
C[Si]1(C)OB(O)c2c(F)c(F)c(F)c(F)c21 | inactive | inactive | 200 (≈ 800 µM) | 200 (≈ 800 µM) | 11 mm | 50 (≈ 200 µM) | 15 mm | 11 mm | 13 mm | > 400 | 400 (≈ 1600 µM) | 200 (≈ 800 µM) | 100 (≈ 400 µM) | 4 | 4 | 25 | 35 mm | 4.7 | 15 mm | 13 mm | MIC (Enterobacter cloacae [19]): > 400 mg/L; diameter of the inhibition zone (DIZ) [20]: 17 mm; MIC (Candida tropicalis [21]): 1.56 mg/L (≈ 6.24 µM); MIC (Acinetobacter baumannii [22]): 400 mg/L (≈ 1600 µM); DIZ (Serratia marcescens [23]): inactive; MIC (Staphylococcus aureus [24]): 25 mg/L (≈ 100 µM); MIC [25]: 100 mg/L (≈ 400 µM); MIC (Klebsiella pneumoniae [26]): > 400 mg/L; diameter of the inhibition zone (DIZ) (Candida parapsilosis [27]): 21 mm; diameter of the inhibition zone (DIZ) (Burkholderia cepacia): inactive; diameter of the inhibition zone (DIZ) (Staphylococcus aureus [28]): 17 mm; DIZ (Klebsiella pneumoniae [29]): inactive; MIC (Saccharomyces cerevisiae [30]): 25 mg/L (≈ 100 µM)
C[Si]1(C)OB(O)c2ccc(F)cc21 | inactive | inactive | 200 (≈ 1020 µM) | 12.5 (≈ 63.8 µM) | inactive | 25 (≈ 128 µM) | inactive | inactive | 11 mm | 400 (≈ 2040 µM) | > 400 | 25 (≈ 128 µM) | 50 (≈ 255 µM) | 8 | 4 | 12 | 46 mm | 7.3 | 13 mm | 11 mm | MIC (Enterobacter cloacae [19]): > 400 mg/L; diameter of the inhibition zone (DIZ) [20]: 26 mm; MIC (Candida tropicalis [21]): 12.5 mg/L (≈ 63.8 µM); MIC (Acinetobacter baumannii [22]): 200 mg/L (≈ 1020 µM); DIZ (Serratia marcescens [23]): inactive; MIC (Staphylococcus aureus [24]): 50 mg/L (≈ 255 µM); MIC [25]: > 400 mg/L; MIC (Klebsiella pneumoniae [26]): > 400 mg/L; diameter of the inhibition zone (DIZ) (Candida parapsilosis [27]): 11 mm; diameter of the inhibition zone (DIZ) (Burkholderia cepacia): inactive; diameter of the inhibition zone (DIZ) (Staphylococcus aureus [28]): 29 mm; DIZ (Klebsiella pneumoniae [29]): inactive; MIC (Saccharomyces cerevisiae [30]): 1.56 mg/L (≈ 7.97 µM)
C[Si]1(C)OB(O)c2c(F)c3c(c(F)c21)B(O)OC3 | inactive | 17 mm | 25 (≈ 92.6 µM) | > 400 | inactive | > 400 | inactive | 28 mm | inactive | 200 (≈ 741 µM) | 200 (≈ 741 µM) | > 400 | 6.25 (≈ 23.2 µM) | 16 | 8 | 15 | inactive | 4.7 | inactive | inactive | MIC (Enterobacter cloacae [19]): 200 mg/L (≈ 741 µM); diameter of the inhibition zone (DIZ) [20]: 35 mm; MIC (Candida tropicalis [21]): > 400 mg/L; MIC (Acinetobacter baumannii [22]): 400 mg/L (≈ 1480 µM); DIZ (Serratia marcescens [23]): inactive; MIC (Staphylococcus aureus [24]): 6.25 mg/L (≈ 23.2 µM); MIC [25]: 100 mg/L (≈ 371 µM); MIC (Klebsiella pneumoniae [26]): 200 mg/L (≈ 741 µM); diameter of the inhibition zone (DIZ) (Candida parapsilosis [27]): inactive; diameter of the inhibition zone (DIZ) (Burkholderia cepacia): 23 mm; diameter of the inhibition zone (DIZ) (Staphylococcus aureus [28]): 30 mm; DIZ (Klebsiella pneumoniae [29]): inactive; MIC (Saccharomyces cerevisiae [30]): > 400 mg/L
C[Si]1(C)OB(O)c2ccc(Cl)c(Cl)c21 | inactive | inactive | 25 (≈ 101 µM) | 12.5 (≈ 50.6 µM) | inactive | 12.5 (≈ 50.6 µM) | 12 mm | 21 mm | 29 mm | 400 (≈ 1620 µM) | > 400 | 12.5 (≈ 50.6 µM) | 6.25 (≈ 25.3 µM) | 32 | 8 | 13 | 36 mm | 6 | 33 mm | 31 mm | MIC (Enterobacter cloacae [19]): > 400 mg/L; diameter of the inhibition zone (DIZ) [20]: 22 mm; MIC (Candida tropicalis [21]): 3.12 mg/L (≈ 12.7 µM); MIC (Acinetobacter baumannii [22]): 400 mg/L (≈ 1620 µM); DIZ (Serratia marcescens [23]): inactive; MIC (Staphylococcus aureus [24]): 6.25 mg/L (≈ 25.3 µM); MIC [25]: 100 mg/L (≈ 405 µM); MIC (Klebsiella pneumoniae [26]): 400 mg/L (≈ 1620 µM); diameter of the inhibition zone (DIZ) (Candida parapsilosis [27]): 28 mm; diameter of the inhibition zone (DIZ) (Burkholderia cepacia): inactive; diameter of the inhibition zone (DIZ) (Staphylococcus aureus [28]): 23 mm; DIZ (Klebsiella pneumoniae [29]): inactive; MIC (Saccharomyces cerevisiae [30]): 6.25 mg/L (≈ 25.3 µM)
